In ChEMBL document CHEMBL1158589, “Benzimidazole and imidazole inhibitors of histone deacetylases: Synthesis and biological activity” (Bioorg Med Chem Lett, 2010):
Calls of active or inactive are those of the source. The calls are words filed in the database; no cut-off is given here.

How the values were obtained:
Histone deacetylase 8 = biological target: T1, Histone deacetylase 8 (Homo sapiens, UniProt Q9BY41); assay: Inhibition of human recombinant HDAC8
T1 sequence (Q9BY41 whole entry): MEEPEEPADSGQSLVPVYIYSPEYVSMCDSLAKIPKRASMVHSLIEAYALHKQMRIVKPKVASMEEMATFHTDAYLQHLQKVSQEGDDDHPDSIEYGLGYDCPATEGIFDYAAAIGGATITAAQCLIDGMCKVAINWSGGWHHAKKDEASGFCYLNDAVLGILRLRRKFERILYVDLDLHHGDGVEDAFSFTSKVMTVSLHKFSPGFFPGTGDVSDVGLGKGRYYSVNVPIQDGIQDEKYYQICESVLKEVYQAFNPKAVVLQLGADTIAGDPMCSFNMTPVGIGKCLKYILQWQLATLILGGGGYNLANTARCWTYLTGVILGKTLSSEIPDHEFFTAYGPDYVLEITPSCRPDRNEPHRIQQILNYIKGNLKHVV

[1] = biological target: T2, Protein deacetylase HDAC6 (Homo sapiens, UniProt Q9UBN7); assay: Inhibition of human recombinant HDAC6
T2 sequence (Q9UBN7 whole entry): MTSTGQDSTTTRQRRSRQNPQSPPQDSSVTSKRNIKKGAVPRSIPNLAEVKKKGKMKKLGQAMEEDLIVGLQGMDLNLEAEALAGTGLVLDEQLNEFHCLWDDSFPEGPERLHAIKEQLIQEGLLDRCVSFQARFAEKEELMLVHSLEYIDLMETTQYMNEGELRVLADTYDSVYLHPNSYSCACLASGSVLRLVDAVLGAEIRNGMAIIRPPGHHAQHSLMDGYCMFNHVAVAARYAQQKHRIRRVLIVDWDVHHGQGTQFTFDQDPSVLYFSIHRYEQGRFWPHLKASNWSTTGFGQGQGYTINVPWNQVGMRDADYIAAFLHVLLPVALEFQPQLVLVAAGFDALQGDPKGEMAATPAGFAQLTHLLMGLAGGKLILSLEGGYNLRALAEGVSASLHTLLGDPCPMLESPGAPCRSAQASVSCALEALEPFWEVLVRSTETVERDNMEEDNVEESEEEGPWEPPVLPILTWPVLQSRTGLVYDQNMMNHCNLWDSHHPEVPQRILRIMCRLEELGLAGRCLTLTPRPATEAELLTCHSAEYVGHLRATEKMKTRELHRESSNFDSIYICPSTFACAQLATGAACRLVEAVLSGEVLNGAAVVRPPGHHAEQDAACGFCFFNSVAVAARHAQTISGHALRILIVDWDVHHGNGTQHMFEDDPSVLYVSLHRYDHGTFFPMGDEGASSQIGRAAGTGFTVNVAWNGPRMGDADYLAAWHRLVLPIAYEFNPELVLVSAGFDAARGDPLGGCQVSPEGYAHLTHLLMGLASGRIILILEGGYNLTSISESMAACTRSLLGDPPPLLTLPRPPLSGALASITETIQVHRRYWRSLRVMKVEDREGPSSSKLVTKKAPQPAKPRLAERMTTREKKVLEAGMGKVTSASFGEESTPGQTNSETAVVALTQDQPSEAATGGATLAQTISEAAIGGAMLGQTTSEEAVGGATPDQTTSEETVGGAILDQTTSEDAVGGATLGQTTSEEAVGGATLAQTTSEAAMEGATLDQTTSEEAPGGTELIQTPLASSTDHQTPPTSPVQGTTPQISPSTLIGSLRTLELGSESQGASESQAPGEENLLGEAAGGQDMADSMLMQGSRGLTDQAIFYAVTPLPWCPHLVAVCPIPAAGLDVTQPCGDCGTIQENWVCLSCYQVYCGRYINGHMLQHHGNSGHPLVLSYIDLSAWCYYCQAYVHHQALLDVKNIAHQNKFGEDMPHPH
Outline: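 Purified recombinant human HDAC-2 or HDAC-6 at known enzyme concentration with tBOC(Ac)-Lys-AMC as substrate. IC50 is the mean of at least three experiments.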

HL-60 [2] = assay: Cytotoxicity against human HL60 cells assessed as NADH level after 72 hrs by MTS cells; assay type: functional, cell-based; details: HL-60, 72 h
Outline: (§1)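 Human A549 lung, HL60 leukemia and PC3 prostate cancer lines incubated with compound for 72 h. Viability read by MTS colorimetric assay from remaining NADH; EC50 calculated; mean of at least two experiments.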

A549 = assay: Cytotoxicity against human A549 cells assessed as NADH level after 72 hrs by MTS cells; assay type: functional, cell-based; details: A549, 72 h; outline: as §1
PC-3 = assay: Cytotoxicity against human PC3 cells assessed as NADH level after 72 hrs by MTS cells; assay type: functional, cell-based; details: PC-3, 72 h; outline: as §1
HL-60 [3] = assay: Induction of histone H3 hyperacetylation in human HL60 cells after 4 hrs by Western blotting; assay type: functional, cell-based; details: HL-60, 4 h
Outline: (§2)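 HL60 leukemia cells exposed 4 h to 2.5-fold serial dilutions of compound, DMSO control. Whole-cell lysates Western blotted for acetylated histone H3 and H4, PCNA as loading control. Signals quantified to give the half-maximal response concentration.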

HCT-116 [4] = assay: Antitumor activity against human HCT116 cells xenografted in mouse assessed as tumor growth inhibition at 40 mg/kg, ip qd for 5 days per week; assay type: functional; details: route intraperitoneal
Outline: (§3)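 Human HCT116 colon xenografts in mice; intraperitoneal dosing qdx5 per week, 15 doses in total. %T/C calculated when vehicle-treated mice reached 1 g median tumor size, 10 days after the last dose.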

PANC-1 [5] = assay: Induction of histone H4 hyperacetylation in human PANC1 cells xenografted in mouse at 50 mg/kg, ip; assay type: functional, organism-based; parameters: dose 50 mg/kg
Outline: (§4)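 Mice bearing PANC-1 tumors given a single intraperitoneal dose of 50 mg/kg, vehicle control. Tumors harvested at set time points up to about 24 h. Whole tissue lysates Western blotted with antibodies to acetylated histone H3 or H4, actin as loading control.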

HL-60 [6] = assay: Induction of histone H4 hyperacetylation in human HL60 cells after 4 hrs by Western blotting; assay type: functional, cell-based; details: HL-60, 4 h; outline: as §2
[7] = Inhibition of HDAC assessed as induction of p21WAF1 expression in engineered cell line by luciferase reporter gene assay
PANC-1 [8] = assay: Induction of histone H3 hyperacetylation in human PANC1 cells xenografted in mouse at 50 mg/kg, ip; assay type: functional, organism-based; parameters: dose 50 mg/kg; outline: as §4
HCT-116 [9] = assay: Antitumor activity against human HCT116 cells xenografted in mouse assessed as tumor growth inhibition at 15 mg/kg, ip qd for 5 days per week; assay type: functional; details: route intraperitoneal; outline: as §3
Mus musculus [10] = assay: Toxicity in human HCT116 cells xenografted mouse assessed as change in body weight at 25 mg/kg, […]; assay type: organism-based, HCT-116; parameters: dose 25 mg/kg, route intraperitoneal; details: in vivo, ip, 120 h
Mus musculus [11] = assay: Toxicity in human HCT116 cells xenografted mouse assessed as change in body weight at 40 mg/kg, […]; assay type: organism-based, HCT-116; parameters: dose 40 mg/kg, route intraperitoneal; details: in vivo, ip, 120 h
HCT-116 [12] = assay: Antitumor activity against human HCT116 cells xenografted in mouse assessed as tumor growth inhibition at 25 mg/kg, ip qd for 5 days per week; assay type: functional; details: route intraperitoneal; outline: as §3
Mus musculus [13] = assay: Toxicity in human HCT116 cells xenografted mouse assessed as change in body weight at 15 mg/kg, […]; assay type: organism-based, HCT-116; parameters: dose 15 mg/kg, route intraperitoneal; details: in vivo, ip, 120 h

Row | SMILES | IC50 (Histone deacetylase 8) | IC50 [1] | EC50 (HL-60 [3]) | EC50 (HL-60 [6]) | EC50 [7] | EC50 (HL-60 [2]) | EC50 (A549) | EC50 (PC-3) | T/C (HCT-116 [4]) | Activity (PANC-1 [5]) | Activity (PANC-1 [8]) | T/C (HCT-116 [9]) | Activity (Mus musculus [10]) | Activity (Mus musculus [11]) | T/C (HCT-116 [12]) | Activity (Mus musculus [13])
1 | CN(C)CCn1c(-c2cccc(/C=C/C(=O)NO)c2)nc2ccccc21 | 160 nM | 79 nM | – | – | – | 1000 nM | 7900 nM | 2500 nM | – | – | – | – | – | – | – | –
2 | CC(C)N(CCn1c(-c2cccc(/C=C/C(=O)NO)c2)nc2ccccc21)C(C)C | 200 nM | 100 nM | – | – | – | 5000 nM | 5000 nM | 3100 nM | – | – | – | – | – | – | – | –
3 | C[C@@H](c1ccccc1)n1c(-c2cccc(/C=C/C(=O)NO)c2)nc2ccccc21 | 16 nM | 63 nM | – | – | – | 3100 nM | 31000 nM | 16000 nM | – | – | – | – | – | – | – | –
4 | CCN(CC)CCn1c(-c2cccc(/C=C/C(=O)NO)c2)nc2ccccc21 | 63 nM | 79 nM | – | – | – | 800 nM | 4000 nM | 1200 nM | – | – | – | – | – | – | – | –
5 | CCN1CCC[C@@H](n2c(-c3cccc(/C=C/C(=O)NO)c3)nc(C)c2C)C1 | 100 nM | 120 nM | – | – | – | 40 nM | 300 nM | 80 nM | – | – | – | – | – | – | – | –
6 | COc1ccc(-n2c(-c3cccc(/C=C/C(=O)NO)c3)nc3ccccc32)cc1 | 63 nM | 63 nM | – | – | – | 500 nM | 4000 nM | 1200 nM | – | – | – | – | – | – | – | –
7 | Cc1nc(-c2cccc(/C=C/C(=O)NO)c2)n(CCc2ccccc2)c1C | 31 nM | 63 nM | – | – | – | 80 nM | 400 nM | 200 nM | – | – | – | – | – | – | – | –

Second part, led by results:

Row | IC50 (Histone deacetylase 8) | IC50 [1] | EC50 (HL-60 [3]) | EC50 (HL-60 [6]) | EC50 [7] | SMILES | EC50 (HL-60 [2]) | EC50 (A549) | EC50 (PC-3) | T/C (HCT-116 [4]) | Activity (PANC-1 [5]) | Activity (PANC-1 [8]) | T/C (HCT-116 [9]) | Activity (Mus musculus [10]) | Activity (Mus musculus [11]) | T/C (HCT-116 [12]) | Activity (Mus musculus [13])
8 | 120 nM | 79 nM | – | – | – | O=C(/C=C/c1cccc(-c2nc3ccccc3n2[C@@H]2CCCNC2)c1)NO | 100 nM | 1000 nM | 100 nM | – | – | – | – | – | – | – | –
9 | 120 nM | 79 nM | – | – | – | CCN1CCCC(n2c(-c3cccc(/C=C/C(=O)NO)c3)nc3ccccc32)C1 (racemic) | 60 nM | 500 nM | 100 nM | – | – | – | – | – | – | – | –
10 | 160 nM | 79 nM | – | – | – | CCN1CCC[C@H](n2c(-c3cccc(/C=C/C(=O)NO)c3)nc3ccccc32)C1 | 80 nM | 600 nM | 200 nM | – | – | – | – | – | – | – | –
11 | 120 nM | 79 nM | – | – | – | CCN1CCC[C@@H](n2c(-c3cccc(/C=C/C(=O)NO)c3)nc3ccccc32)C1 | 30 nM | 200 nM | 50 nM | – | – | – | – | – | – | – | –
12 | 160 nM | 79 nM | – | – | – | CN1CCCC(n2c(-c3cccc(/C=C/C(=O)NO)c3)nc3ccccc32)C1 (racemic) | 80 nM | 500 nM | 100 nM | – | – | – | – | – | – | – | –
13 | 200 nM | 100 nM | 100 nM | 110 nM | 1000 nM | CN1CCC[C@@H](n2c(-c3cccc(/C=C/C(=O)NO)c3)nc3ccccc32)C1 | 40 nM | 300 nM | 50 nM | 45% | Active | Active | 66% | -2.5% | -3.6% | 47% | 1.7%
14 | 50 nM | 25 nM | – | – | – | O=C(/C=C/c1cccc(-c2nc3ccccc3n2C2CCCCC2)c1)NO | 500 nM | 3100 nM | 1600 nM | – | – | – | – | – | – | – | –
